In ChEMBL document CHEMBL4130545, “Lupane-Type Triterpenes of Phoradendron vernicosum” (J Nat Prod, 2017):

Legend:
MDA-MB-231 [1] = assay: Antiproliferative activity in human MDA-MB-231 cells by sulforhodamine B assay; assay type: functional, cell-based
Method in brief: (§1)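 Cells grown in D-MEM with 10% (v/v) FBS, 100 U/mL penicillin G and 100 μg/mL streptomycin, at 37 °C under 5% CO2 and 95% humidity. Cytotoxic and antiproliferative effects were measured by the sulforhodamine B method of Skehan et al. CC50 (cytotoxic) or IC50 (antiproliferative) is the concentration giving 50% growth reduction. Docetaxel was the positive control. Triplicate tests.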

KB [2] = assay: Antiproliferative activity in human KB cells by sulforhodamine B assay; assay type: functional, cell-based; method in brief: as §1
DU-145 [3] = assay: Cytotoxic activity in human DU145 cells by sulforhodamine B assay; assay type: functional
Method in brief: (§2)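 Cell lines grown in D-MEM with 10% (v/v) FBS, 100 U/mL penicillin G and 100 μg/mL streptomycin at 37 °C, 5% CO2, 95% humidity. Cytotoxicity was measured by the Skehan method. CC50 was taken as the concentration that reduces cell growth by 50%. Docetaxel served as positive control, and each test was run in triplicate.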

HeLa [4] = assay: Antiproliferative activity in human HeLa cells by sulforhodamine B assay; assay type: functional, cell-based; method in brief: as §1
KB [5] = assay: Cytotoxic activity in human KB cells by sulforhodamine B assay; assay type: functional; method in brief: as §2
[6] = Cytotoxic activity in HEK293 cells by sulforhodamine B assay; assay type: cell-based; details: human; method in brief: as §1
MCF7 [7] = assay: Cytotoxic activity in human MCF7 cells by sulforhodamine B assay; assay type: functional; method in brief: as §2
DU-145 [8] = assay: Antiproliferative activity in human DU145 cells by sulforhodamine B assay; assay type: functional, cell-based; method in brief: as §1
SiHa [9] = assay: Antiproliferative activity in human SiHa cells by sulforhodamine B assay; assay type: functional, cell-based; method in brief: as §1
HEK293 = assay: Antiproliferative activity in HEK293 cells by sulforhodamine B assay; assay type: cell-based; details: Homo sapiens; method in brief: as §1
HEp-2 [10] = assay: Cytotoxic activity in human Hep2 cells by sulforhodamine B assay; assay type: functional; method in brief: as §2
MCF7 [11] = assay: Antiproliferative activity in human MCF7 cells by sulforhodamine B assay; assay type: functional, cell-based; method in brief: as §1
HEp-2 [12] = assay: Antiproliferative activity in human Hep2 cells by sulforhodamine B assay; assay type: functional, cell-based; method in brief: as §1
[13] = Cytotoxic activity in African green monkey Vero cells by sulforhodamine B assay; assay type: cell-based; details: chlorocebus sabaeus; method in brief: as §1
HeLa [14] = assay: Cytotoxic activity in human HeLa cells by sulforhodamine B assay; assay type: functional; method in brief: as §2
SiHa [15] = assay: Cytotoxic activity in human SiHa cells by sulforhodamine B assay; assay type: functional; method in brief: as §2
MDA-MB-231 [16] = assay: Cytotoxic activity in human MDA-MB-231 cells by sulforhodamine B assay; assay type: functional; method in brief: as §2
Vero = assay: Antiproliferative activity in African green monkey Vero cells by sulforhodamine B assay; assay type: cell-based; details: Chlorocebus sabaeus; method in brief: as §1
[17] = Selectivity index, ratio of antiproliferative IC50 for African green monkey Vero cells to antiproliferative IC50 for human KB cells; assay type: toxicity; details: Vero cells versus KB cells, read-out: Ratio IC50
Method in brief: (§3)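 Selectivity index for harmfulness to normal cells: the normal-cell (Vero or HEK293) CC50 or IC50 over the cancer-cell value from the same assay type. Each value is from sulforhodamine B growth-reduction tests done in triplicate in D-MEM/10% FBS at 37 °C, 5% CO2.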

[18] = Selectivity index, ratio of antiproliferative IC50 for African green monkey Vero cells to antiproliferative IC50 for human MCF7 cells; assay type: toxicity; details: Vero cells versus MCF7 cells, read-out: Ratio IC50; method in brief: as §3
[19] = Selectivity index, ratio of cytotoxic CC50 for African green monkey Vero cells to cytotoxic CC50 for human MDA-MB-231 cells; assay type: toxicity; details: Vero cells versus MDA-MB-231 cells, read-out: Selectivity Index; method in brief: as §3
[20] = Selectivity index, ratio of antiproliferative IC50 for African green monkey Vero cells to antiproliferative IC50 for human SiHa cells; assay type: toxicity; details: Vero cells versus SiHa cells, read-out: Ratio IC50; method in brief: as §3
[21] = Selectivity index, ratio of cytotoxic CC50 for African green monkey Vero cells to cytotoxic CC50 for human MCF7 cells; assay type: toxicity; details: Vero cells versus MCF7 cells, read-out: Selectivity Index; method in brief: as §3
[22] = Selectivity index, ratio of cytotoxic CC50 for African green monkey Vero cells to cytotoxic CC50 for human SiHa cells; assay type: toxicity; details: Vero cells versus SiHa cells, read-out: Selectivity Index; method in brief: as §3
[23] = Selectivity index, ratio of antiproliferative IC50 for African green monkey Vero cells to antiproliferative IC50 for human Hep2 cells; assay type: toxicity; details: Vero cells versus Hep2 cells, read-out: Ratio IC50; method in brief: as §3
[24] = Selectivity index, ratio of cytotoxic CC50 for African green monkey Vero cells to cytotoxic CC50 for human DU145 cells; assay type: toxicity; details: Vero cells versus DU145 cells, read-out: Selectivity Index; method in brief: as §3
[25] = Selectivity index, ratio of cytotoxic CC50 for African green monkey Vero cells to cytotoxic CC50 for human KB cells; assay type: toxicity; details: Vero cells versus KB cells, read-out: Selectivity Index; method in brief: as §3
[26] = Selectivity index, ratio of cytotoxic CC50 for African green monkey Vero cells to cytotoxic CC50 for human Hep2 cells; assay type: toxicity; details: Vero cells versus Hep2 cells, read-out: Selectivity Index
[27] = Selectivity index, ratio of antiproliferative IC50 for African green monkey Vero cells to antiproliferative IC50 for human HeLa cells; assay type: toxicity; details: Vero cells versus HeLa cells, read-out: Ratio IC50; method in brief: as §3
[28] = Selectivity index, ratio of cytotoxic CC50 for African green monkey Vero cells to cytotoxic CC50 for human HeLa cells; assay type: toxicity; details: Vero cells versus HeLa cells, read-out: Selectivity Index; method in brief: as §3

| Compound | IC50 (MDA-MB-231 [1]) [µM] | IC50 (KB [2]) [µM] | CC50 (DU-145 [3]) [µM] | IC50 (HeLa [4]) [µM] | CC50 (KB [5]) [µM] | CC50 [6] [µM] | CC50 (MCF7 [7]) [µM] | IC50 (DU-145 [8]) [µM] | IC50 (SiHa [9]) [µM] | IC50 (HEK293) [µM] | CC50 (HEp-2 [10]) [µM] | IC50 (MCF7 [11]) [µM] | IC50 (HEp-2 [12]) [µM] | CC50 [13] [µM] | CC50 (HeLa [14]) [µM] | CC50 (SiHa [15]) [µM] | CC50 (MDA-MB-231 [16]) [µM] | IC50 (Vero) [µM] | selectivity ratio [20] | selectivity ratio [21] | other results |
| --- | --- | --- | --- | --- | --- | --- | --- | --- | --- | --- | --- | --- | --- | --- | --- | --- | --- | --- | --- | --- | --- |
| C=C(C=O)[C@@H]1CC[C@]2(C(=O)O)CC[C@]3(C)[C@H](CC[C@@H]4[C@@]5(C)CC[C@@H](O)[C@](C)(CO)[C@@H]5CC[C@]43C)[C@@H]12 | 123 | > 500 | 52.6 | 106 | > 500 | > 500 | > 500 | 89.7 | 127 | > 500 | > 500 | > 500 | > 500 | > 500 | 182 | 92.2 | 106 | > 500 | – | – | – |
| C=C(C)[C@@H]1CC[C@]2(C(=O)O)CC[C@]3(C)[C@H](CC[C@@H]4[C@@]5(C)CC[C@@H](O)[C@](C)(CO)[C@@H]5CC[C@]43C)[C@@H]12 | 169 to 500 | 12.5 to 500 | 53.1 to 97.2 | > 500 | 24.1 to 500 | 95.8 to 500 | 31.7 to 98.5 | > 500 | 57.8 to 500 | 95.5 to 500 | > 500 | 48.9 to 500 | 75.2 to 500 | > 500 | 120 to 153 | 20.3 to 110 | 71.2 to 91.1 | > 500 | 1.6 | 3 | selectivity ratio [17]: 18.3; selectivity ratio [18]: 1.9; selectivity ratio [19]: 1.3; selectivity ratio [22]: 4.7; selectivity ratio [23]: 1.3; selectivity ratio [24]: 1.8; selectivity ratio [25]: 18.3 |
| C=C(C)[C@@H]1CC[C@]2(C(=O)O)CC[C@]3(C)[C@H](CC[C@@H]4[C@@]5(C)CC[C@H]6OC(C)(C)OC[C@]6(C)[C@@H]5CC[C@]43C)[C@@H]12 | > 500 | 16.4 | > 500 | > 500 | 10.2 | 420 | 84.6 | > 500 | 58.2 | 656 | 32.4 | > 500 | > 500 | > 500 | > 500 | > 500 | > 500 | > 500 | 11.3 | 5 | selectivity ratio [17]: 39.9; selectivity ratio [26]: 13; selectivity ratio [25]: 41 |
| C=C(C)[C@@H]1CC[C@]2(CO)CC[C@]3(C)[C@H](CC[C@@H]4[C@@]5(C)CC[C@H](O)C(C)(C)[C@@H]5CC[C@]43C)[C@@H]12 [BETULIN] | > 500 | > 500 | 162 | > 500 | > 500 | > 500 | > 500 | 137 | > 500 | > 500 | > 500 | > 500 | > 500 | > 500 | > 500 | > 500 | > 500 | > 500 | – | – | – |
| C=C(C)[C@@H]1CC[C@]2(CO)CC[C@]3(C)[C@H](CC[C@@H]4[C@@]5(C)CCC(=O)C(C)(C)[C@@H]5CC[C@]43C)[C@@H]12 [BETULONE] | > 500 | > 500 | 102 | > 500 | > 500 | > 500 | > 500 | > 500 | > 500 | > 500 | > 500 | > 500 | > 500 | > 500 | 136 | 197 | 136 | > 500 | – | – | – |
| C=C(C)[C@@H]1CC[C@]2(C(=O)O)CC[C@]3(C)[C@H](CC[C@@H]4[C@@]5(C)CCC(=O)C(C)(C)[C@@H]5CC[C@]43C)[C@@H]12 [BETUNOLIC ACID] | > 500 | > 500 | 139 | > 500 | > 500 | > 500 | > 500 | > 500 | > 500 | > 500 | > 500 | > 500 | > 500 | > 500 | > 500 | 117 | 60.9 | > 500 | – | – | – |
| C=C(C)[C@@H]1CC[C@]2(C(=O)O)CC[C@]3(C)[C@H](CC[C@@H]4[C@@]5(C)CC[C@@H](O)C(C)(C)[C@@H]5CC[C@]43C)[C@@H]12 [EPIBETULINIC ACID] | > 500 | > 500 | > 500 | 91.8 | > 500 | > 500 | 154 | > 500 | 117 | > 500 | > 500 | 91.6 | > 500 | 107 | 118 | 113 | > 500 | 117 | 1 | 0.7 | selectivity ratio [27]: 1.3; selectivity ratio [18]: 1.2; selectivity ratio [22]: 0.9; selectivity ratio [28]: 0.9 |
| C=C(C)[C@@H]1CC[C@]2(C)CC[C@]3(C)[C@H](CC[C@@H]4[C@@]5(C)CCC(=O)C(C)(C)[C@@H]5CC[C@]43C)[C@@H]12 [LUPENONE] | > 500 | > 500 | > 500 | > 500 | > 500 | > 500 | > 500 | > 500 | > 500 | > 500 | > 500 | > 500 | > 500 | > 500 | > 500 | > 500 | > 500 | > 500 | – | – | – |
| CC1(C)CC[C@]2(C(=O)O)CC[C@]3(C)C(=CC[C@@H]4[C@@]5(C)CC[C@H](O)C(C)(C)[C@@H]5CC[C@]43C)[C@@H]2C1 [OLEANOLIC_ACID] | 134 | > 500 | 65.6 | 204 | > 500 | > 500 | > 500 | 124 | 110 | > 500 | > 500 | > 500 | > 500 | > 500 | > 500 | 109 | 106 | > 500 | – | – | – |
